This is a sample that favours compounds with a hit; in the whole collection about 2.3% have one here.
TRPC4 block: TRPC4 (mouse) channel inhibition. Q9QUQ5. HEK293 TRPC4beta/mu-opioid, DAMGO-evoked Fluo4 calcium flux; active compounds read low. B-score at 10 µM. actives 0.39% (n = 300,000);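 active = B-score over 3 SD under the library average, no early fluorescence shift, positive overall ratio signal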
Target sequence (Q9QUQ5 whole entry, looked up): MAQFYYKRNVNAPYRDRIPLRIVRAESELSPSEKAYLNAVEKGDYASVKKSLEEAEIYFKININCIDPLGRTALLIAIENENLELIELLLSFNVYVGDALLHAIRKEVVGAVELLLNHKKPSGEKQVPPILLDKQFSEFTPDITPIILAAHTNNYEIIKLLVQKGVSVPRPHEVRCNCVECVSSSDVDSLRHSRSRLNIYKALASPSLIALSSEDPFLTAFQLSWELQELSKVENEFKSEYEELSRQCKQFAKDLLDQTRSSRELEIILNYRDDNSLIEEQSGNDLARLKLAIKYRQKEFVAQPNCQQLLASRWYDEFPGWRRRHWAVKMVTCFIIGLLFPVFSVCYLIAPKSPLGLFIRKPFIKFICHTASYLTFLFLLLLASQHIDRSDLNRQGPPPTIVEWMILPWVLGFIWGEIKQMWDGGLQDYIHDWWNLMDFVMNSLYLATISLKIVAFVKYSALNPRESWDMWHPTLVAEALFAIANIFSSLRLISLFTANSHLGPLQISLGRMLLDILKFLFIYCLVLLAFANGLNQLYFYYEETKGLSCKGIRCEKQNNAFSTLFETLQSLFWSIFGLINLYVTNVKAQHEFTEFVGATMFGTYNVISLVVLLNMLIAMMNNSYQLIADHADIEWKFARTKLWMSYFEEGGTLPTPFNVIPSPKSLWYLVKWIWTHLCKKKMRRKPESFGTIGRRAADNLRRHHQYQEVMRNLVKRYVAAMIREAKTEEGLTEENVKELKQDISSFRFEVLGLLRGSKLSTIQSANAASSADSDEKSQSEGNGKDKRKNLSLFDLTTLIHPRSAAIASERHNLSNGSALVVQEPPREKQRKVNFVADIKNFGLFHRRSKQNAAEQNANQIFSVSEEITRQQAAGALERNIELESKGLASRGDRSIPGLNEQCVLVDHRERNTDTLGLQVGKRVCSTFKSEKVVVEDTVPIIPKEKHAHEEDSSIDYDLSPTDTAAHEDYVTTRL
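System: stable TRPC4beta/mu-opioid receptor HEK293 cells; Dosing: single-point compound dosing; Measured by: Fluo4 Ca2+ flux fluorescence; Read-out basis: per-well B score of integrated baseline-normalized Fluo4 ratio.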
TRPC6 inhibitor: blocks the mouse TRPC6 cation channel | B-score at 10 µM | AID 2553 | actives 1.1% (n = 310,000) | Q61143 | HEK293-TRPC6, membrane potential dye, ACh-evoked depolarization; active compounds read low;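 active = B-score under library mean minus 3 SD, initial fluorescence not abnormally high, positive integrated signal ratio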;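 note: B-score derived from integrated fluorescence ratio over the kinetic read; more negative B-score means stronger inhibition of depolarization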
TRPC6 activator: activators of mouse TRPC6 channel; Q61143; B-score at 10 µM; HEK293-TRPC6 membrane potential dye fluorescence; active compounds read high; actives 0.13% (n = 310,000);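 active = B-score of the integrated fluorescence ratio above library mean plus 3 SD, and starting fluorescence ratio within library mean plus 5 SD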;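 note: higher score means more depolarization so channel activation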
TRPC4 PAM: allosteric potentiators of mouse TRPC4 channel; Q9QUQ5; HEK293 TRPC4beta/mu-opioid, DAMGO EC20, Fluo-4 Ca2+ flux; active compounds read high; B-score at 10 µM; actives 0.42% (n = 310,000); AID 2227;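 active = B-score of calcium response area above 5 SD of library B-scores, with initial fluorescence ratio within 5 SD of library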;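 note: B-score of integrated fluorescence ratio over time as area under calcium response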
TRPC4 agonist: activators of mouse TRPC4 channel; Q9QUQ5; HEK293 TRPC4beta/mu-opioid, Fluo4 calcium fluorescence; active compounds read high; B-score at 10 µM; actives 0.49% (n = 310,000); AID 2237;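 active = B-score above 5 SD of library B-scores, and initial fluorescence ratio not above library mean plus 5 SD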;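 note: positive B-score marks a calcium rise read as TRPC4 activation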
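Incubation: 45 min room-temperature Fluo4 loading, 110 s read / System: HEK293 cells stably co-expressing mouse TRPC4beta and mu-opioid receptor / Signal: Fluo4 fluorescence, kinetic / Control set: buffer (low) and maximal DAMGO (high) / Measure: integrated baseline-normalised fluorescence ratio, converted to per-well B score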
TRPC4 sel inh 2: second selectivity test of TRPC6 inhibitors: effect on mouse TRPC4 | actives 42% (n = 920) | AID 2776 | inhibition, % at 10 µM | shares compounds with TRPC6 inhibitor | HEK293 TRPC4/MOR, membrane potential dye fluorescence; channel activated by saturating DAMGO dose;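 active = compounds whose fluorescence signal differed from control wells by over 3 SD, either direction, in both duplicate plates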
TRPC4 spec: mouse TRPC4 off-target activity of TRPC6 inhibitors. shares compounds with TRPC6 inhibitor. actives 61% (n = 920). HEK293 TRPC4/mu-opioid, membrane potential fluorescence. activity change, negative = inhibition, % at 10 µM. AID 2777;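 active = rise or fall in signal beyond 3 SD of buffer-only wells in both replicate plates, either sign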;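 note: integrated kinetic ratio of fluorescence range over baseline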
HEK293 MPD ctr 2-1: second counter-screen for TRPC6 inhibitors: parental HEK293 cells; shares compounds with TRPC6 inhibitor; parental HEK293 membrane potential dye fluorescence; maximal acetylcholine challenge after compound addition; AID 2779; actives 31% (n = 920); signal change vs control, % at 10 µM;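 active = membrane potential signal moving either way by over 3 SD of the maximum-effect control, in both duplicate plates, meaning non-specific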
HEK293 MPD ctr-1: parental HEK293 nonspecific activity of TRPC6 inhibitors. membrane potential signal change, % at 10 µM. actives 60% (n = 920). shares compounds with TRPC6 inhibitor. parental HEK293 membrane potential dye fluorescence;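 active = membrane potential signal shifting up or down by more than 3 SD of buffer-only wells, on both duplicate plates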
HEK293 MPD ctr-2: checks TRPC6 modulator effects in parental HEK293 cells; actives 51% (n = 2,400); membrane potential dye fluorescence; membrane potential signal change, % at 10 µM; shares compounds with TRPC6 inhibitor;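 active = membrane potential signal moves up or down beyond 5 SD from buffer-only wells, on both duplicate plates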
HEK293 MPD ctr 2-2: second check of TRPC6 modulator effects in parental HEK293 cells; shares compounds with TRPC6 inhibitor; membrane potential dye fluorescence; after compound, maximal acetylcholine stimulation; inhibition, % at 10 µM; actives 14% (n = 2,400); AID 488926;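 active = membrane potential signal drops by more than 5 SD from the mean control signal, in both duplicate plates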;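 note: plate controls were acetylcholine ECmax control wells for no effect and buffer only wells for full effect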
TRPC4/MOR mod: tests whether TRPC6 modulators also affect mouse TRPC4. actives 69% (n = 2,400). AID 488927. percent change from control (negative = decrease, positive = increase), % at 10 µM. HEK293 TRPC4/mu-opioid, membrane potential fluorescence. shares compounds with TRPC6 inhibitor;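 active = membrane potential signal moved up or down beyond 5 SD of buffer control wells, in both duplicate plates, actives on both sides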;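 note: plate controls were assay buffer wells for no effect and DAMGO maximal-effect wells for full effect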
TRPC4 ctr inh 2: second check of whether TRPC6 modulators also affect mouse TRPC4. shares compounds with TRPC6 inhibitor. HEK293 TRPC4/mu-opioid, membrane potential dye fluorescence; stimulated with maximal-effect DAMGO. inhibition, % at 10 µM. actives 55% (n = 2,400). AID 488928;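 active = drop in membrane potential signal beyond 5 SD of the control wells in both duplicate plates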;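 note: TRPC4 counter screen for TRPC6 hits run under conditions tuned for TRPC6 not TRPC4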
TRPC6 block conf: mouse TRPC6 inhibitor confirmation. shares compounds with TRPC6 inhibitor. HEK293-TRPC6, membrane potential dye, ACh-evoked depolarization. inhibition, % at 10 µM. actives 43% (n = 3,300);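 active = fluorescence ratio falls more than 5 SD below the full-stimulation control mean, in both duplicate runs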;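 note: integrated fluorescence ratio of peak minus minimum over baseline after agonist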
TRPC6 act conf: mouse TRPC6 activator confirmation. activation, % at 10 µM. actives 11% (n = 2,800). HEK293-TRPC6 membrane potential dye fluorescence, FDSS. AID 488961. shares compounds with TRPC6 inhibitor;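 active = ratio signal rise beyond 5 SD above unstimulated control wells' mean, seen in both duplicate runs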;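 note: plate controls were buffer EC0 wells for no effect and acetylcholine ECmax response for full effect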
Active calls of the source: *; i = inactive; x = not tested or not shown; + = active, no number; ! = a repeat was not active.

SMILES | TRPC4 block | TRPC6 inhibitor | TRPC6 activator | TRPC4 PAM | TRPC4 agonist | HEK293 MPD ctr-2 | HEK293 MPD ctr 2-2 | TRPC4/MOR mod | TRPC4 ctr inh 2 | TRPC6 block conf | TRPC6 act conf | others
Cc1nc(C)c(CCNC(=O)c2ccccc2)s1 | i | -6* | i | i | i | i | i | i | i | i | i
Cc1ccc2c(nc3s/c(=C\c4ccc(-c5ccccc5C(=O)O)o4)c(=O)n32)c1C | -8* | i | 78* | i | 189* | + | i | 408%* | i | i | 592%*
COc1cccc(C2c3[nH]c4ccccc4c3C[C@H]3C(=O)N(c4ccccc4C(=O)NCCCN4CCOCC4)C(=O)N23)c1 (stereo not given in full) | i | i | i | i | i | x | x | x | x | x | x
CC1=NOC(=O)/C1=C/c1ccc(N(C)C)cc1 | i | i | i | i | i | x | x | x | x | x | x
COc1ccc(OC)c2c(C)cc(N3CCCN(C)CC3)nc12 | i | -11* | i | i | i | -246%* | 74%* | -40%* | 69%* | 68%* | i
CC(Nc1ccc(Cl)cc1)c1cc(Cl)ccc1O (stereo not given) | i | i | i | i | i | x | x | x | x | x | x
CCc1ccccc1NS(=O)(=O)c1ccc2[nH]cc(C(=O)NCc3ccco3)c(=O)c2c1 | i | -5* | i | i | i | i | i | i | i | i | i
CC(C)(C)C(=O)NC(=S)NNC(=O)c1ccncc1 | i | i | i | i | i | x | x | x | x | x | x
Cc1cc(N=Nc2ccccc2)c(NCC(O)C(O)C(O)CO)cc1C (stereo not given) | i | -8.1* | i | i | i | x | x | x | x | 80%* | i | TRPC4 sel inh 2=32%*;TRPC4 spec=-30%*;HEK293 MPD ctr 2-1=i;HEK293 MPD ctr-1=-542%*
CN1CCC(=C2c3ccccc3C=Cc3ccccc32)CC1 | i | -5.5* | i | i | i | 150%* | 76%* | 23%* | 54%* | 75%* | x
CCCCNC(=O)CCn1nc(-c2ccccc2)ccc1=O | i | i | i | i | i | x | x | x | x | x | x
Cc1cc2nnc(SCC(=O)NC3CCCCC3)n2c(N)n1 | i | i | i | i | i | x | x | x | x | x | x
CCN1C(=O)/C(=C/c2ccc(N3CCCC3)cc2)NC1=S | i | i | 30* | i | i | 359%* | i | 235%* | i | i | 44%*
COc1ccccc1CNS(=O)(=O)c1c(C)[nH]c(C)c1C(=O)N1CCCC1 | i | i | i | i | i | x | x | x | x | x | x
CC1CCCN(CCCNC(=O)c2ccc3c(c2)N(Cc2ccc(F)cc2)C(=O)c2ccccc2S3=O)C1 (stereo not given) | i | -5.1* | i | i | 55* | i | i | i | 77%* | 57%* | i
CCn1nc(C)c(CN2CCCC(C(=O)c3cccc(OC(C)C)c3)C2)c1C (stereo not given) | i | i | i | i | i | x | x | x | x | x | x
CC(=O)c1ccc(OCc2cc(C(=O)N3CCN(C4CCCC4)C(=O)C3)no2)cc1 | i | i | i | i | i | x | x | x | x | x | x
Cc1ccc(Cl)cc1N(C(=O)c1csnn1)C(C(=O)NC1CCCC1)c1ccco1 (stereo not given) | i | i | i | i | i | x | x | x | x | x | x
Cc1ccc(-n2c(SCC(N)=O)nnc2-c2ccc(S(=O)(=O)N3CCCCC3)cc2)c(C)c1 | i | -6* | i | i | i | i | i | 40%* | i | 41%* | i
CCCCCN1C=CC=C/C1=C\C=C(C#N)C#N | i | -5.3* | 15* | i | i | 712%* | i | i | i | i | 100%*
O=C(Cc1ccc(Br)cc1)NCCc1ccc(F)cc1 | i | i | i | i | i | x | x | x | x | x | x
CCC(=O)N1CCCC(C(=O)c2ccc(-c3ccccc3)cc2)C1 (stereo not given) | i | i | i | i | i | x | x | x | x | x | x
O=C1N=C(N2C=CC(=C3C=CNC=C3)C=C2)/C(=C/N=NC(=O)c2ccccc2O)S1 | i | i | i | i | i | x | x | x | x | x | x
COc1ccc(S(=O)(=O)N2CCN(c3ccc4nnc(-c5ccc(F)cc5)n4n3)CC2)cc1 | i | -6.8* | i | i | i | x | x | x | x | i | i | TRPC4 sel inh 2=i;TRPC4 spec=i;HEK293 MPD ctr 2-1=i;HEK293 MPD ctr-1=i
Cc1ccc(CSc2nc(N)cc(=O)[nH]2)cc1 | i | i | i | i | i | x | x | x | x | x | x
CC(C)CN(C(=O)CSc1nn(-c2ccc(Cl)cc2)c(=S)s1)C1CCS(=O)(=O)C1 (stereo not given) | i | i | i | i | i | x | x | x | x | x | x
COC(=O)c1ccc(CN2CCN(CCC(C)C)C(CCO)C2)cc1 (stereo not given) | i | -5.2* | i | i | i | 99%* | i | 10%* | i | i | x
O=C(NCCCN1CCCC1)c1ccc2c(c1)N(Cc1ccccc1)CCS2 | i | -5.9* | i | i | i | i | i | -8.5%* | 80%* | 62%* | i
Cc1ccc2cc(C=C(C#N)C#N)c(N3CCCCC3)nc2c1 | i | -7.1* | i | i | i | x | x | x | x | i | i | TRPC4 sel inh 2=i;TRPC4 spec=i;HEK293 MPD ctr 2-1=i;HEK293 MPD ctr-1=i
COc1ccc(C2c3ccc4ccccc4c3Oc3ncn(CCN(C)C)c(=N)c32)cc1 (stereo not given) | i | -5.4* | i | i | i | 115%* | i | 10%* | 69%* | i | x

Screening data deposited in PubChem BioAssay by Johns Hopkins Ion Channel Center.
